Measurements published in ChEMBL document CHEMBL3272165, “Cycloalkanoindoles. 2. 1-Alkyl-1,2,3,4-tetrahydrocarbazole-1-ethanamines and related compounds. Potential antidepressants” (J Med Chem, 1976).

Experiments:
Mus musculus = experiment: Antidepressant activity in ip dosed mouse assessed as prevention of reserpine-induced ptosis; format: functional
Procedure, shortened: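 Mice dosed ip with test compound; reserpine given to induce ptosis (adapted Petersen et al. method). The percentage of mice with ptosis prevented was recorded. ED50 (mg/kg) derived by the Finney method.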

[1] = Acute toxicity in ip dosed albino mouse assessed as mortality measured for 5 days; format: organism-based; conditions: in vivo
Procedure, shortened: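 Graded intraperitoneal doses, five animals per group; approximate LD50 estimated from mortality recorded over the 5 days after dosing.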

Rattus norvegicus = experiment: Antidepressant activity in ip dosed rat assessed as prevention of tetrabenazine-induced ptosis; format: functional
Procedure, shortened: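 Rats dosed ip; tetrabenazine used to induce ptosis (modified Giurgea et al. method). ED50 (mg/kg) derived by the Finney method from prevention of ptosis.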

Row | SMILES | ED50 (Mus musculus) | LD50 at 120 h [1] | ED50 (Rattus norvegicus)
1 | Br.CCn1c2c(c3ccccc31)CCCC2(CC)CCN(C)C (centres undefined) | 0.7 mg/kg | 175 mg/kg | 
2 | CCn1c2c(c3cc(Cl)ccc31)CCCC2(C)CCN(C)C.Cl (centres undefined) | 0.19 mg/kg |  | 
3 | CCc1cccc2c3c(n(CC)c12)C(C)(CCN(C)C)CCC3.O=C(O)/C=C/C(=O)O (centres undefined) | 19 mg/kg |  | 
4 | CN(C)CCC1(C)CCCc2c1n(C)c1ccccc21.Cl (centres undefined) | 0.8 mg/kg | 125 mg/kg | 
5 | CCCn1c2c(c3ccccc31)CCCC2(C)CCN(C)C.Cl (centres undefined) | 0.4 mg/kg | 125 mg/kg | 
6 | CCn1c2c(c3ccccc31)CCCC2(C)CCN(C)C.Cl (centres undefined) | 0.12 mg/kg | 125 mg/kg | 3.3 mg/kg
7 | CCn1c2c(c3ccccc31)CCCC2(C)CCNC.Cl (centres undefined) | 1.6 mg/kg | 125 mg/kg | 
8 | CN(C)CCC1CCCc2c1n(C)c1ccccc21.Cl (centres undefined) | 5 mg/kg | 125 mg/kg | 
9 | CN(C)CC1CCCc2c1[nH]c1ccc(Cl)cc21 (centres undefined) | > 30 mg/kg |  | 
10 | Br.CCn1c2c(c3ccccc31)CCC2(C)CCN(C)C (centres undefined) | 0.75 mg/kg |  | 
11 | CCn1c2c(c3ccccc31)CCCCC2(C)CCN(C)C.Cl (centres undefined) | 0.27 mg/kg | 85 mg/kg | 
12 | CN(C)CCC=C1c2ccccc2CCc2ccccc21 [AMITRIPTYLINE] | 4.7 mg/kg | 94 mg/kg | 37 mg/kg
13 | CN(C)CCCN1c2ccccc2CCc2ccccc21 [IMIPRAMINE] | 6 mg/kg |  | 22.6 mg/kg
